Data set [1] deals with L1210. As to the kind of experiment: Inhibition of L1210 lymphoid leukemia cells 24 hr after administration (length of preincubation=0 hr). The class given is functional, cell-based. The note with it: Mus musculus. Put shortly: (§1)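 L1210 cells (2×10^4/well) exposed continuously to serially diluted compound in Fischer's medium with 10% horse serum for up to 72 h. Viable cells were counted by Trypan blue exclusion at 24, 48 and 72 h. IC50 is the concentration giving 50% growth inhibition, estimated from response curves of three separate experiments.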

Data set [2] concerns L1210. As to the kind of experiment: Inhibition of L1210 lymphoid leukemia cells 72 hr after administration (length of preincubation=0 hr). The note with it: Mus musculus. The class given is functional, cell-based. The method in brief:
as §1

Data set [3] has as its system L1210. Put plainly: Inhibition of L1210 lymphoid leukemia cells 48 hr after administration (length of preincubation=0 hr). It is filed as functional, cell-based. The conditions noted are these: Mus musculus. Put shortly: as §1
Data set [4] in a line: Half life in human plasma. It is filed as ADME. Put shortly: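 Compound ([…]) incubated in 1 mL fresh human plasma at 37 °C against a buffer reference; hydrolysis followed by change in absorption at 325 nm (ϵ 1.55). Initial concentration about 2 × 10^-4 M; apparent first-order kinetics, with the pseudo-first-order rate constant given by k = 0.693/t1/2.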

Usually IC50 stands for the concentration needed to halve the response being measured. High values mean weaker potency in that assay, low ones greater potency in that assay. In general, half-life refers to the time in which the quantity being followed falls by half. Low values mean rapid decline, high ones slow decline.

For `Nc1ccn([C@@H]2O[C@H](CO)[C@@H](O)[C@@H]2O)c(=O)n1` [CYTARABINE], the figures for the IC50 in the data set on L1210 [1], with L1210 [2] and in the data set on L1210 [3] were 100 nM, 10 nM and 10 nM, respectively.

As for `CC(C)C[C@H](NC(=O)[C@H](N)C(C)C)C(=O)N[C@@H](CCCCN)C(=O)N(C)c1ccn([C@@H]2O[C@H](CO)[C@@H](O)[C@@H]2O)c(=O)n1.N=C(N)c1ccc(CS(=O)(=O)F)cc1`, the results for the IC50 in the data set with L1210 [1], with L1210 [2] and in the data set on L1210 [3] were 1000 nM, 10 nM and 5 nM, respectively. This compound showed a half-life in data set [4] of 5.5 h.

The values above are taken from ChEMBL document CHEMBL1126194, “Synthesis and functional evaluation of a peptide derivative of 1-beta-D-arabinofuranosylcytosine” (J Med Chem, 1992).
